The values that follow come from ChEMBL document CHEMBL1795215, “Design, synthesis and biological assessment of novel N-substituted 3-(phthalimidin-2-yl)-2,6-dioxopiperidines and 3-substituted 2,6-dioxopiperidines for TNF-α inhibitory activity” (Bioorg Med Chem, 2011).

Data set [1] has as its system RAW264.7. The data set is described as follows: Inhibition of LPS-induced TNFalpha production in mouse RAW264.7 cells assessed as TNFalph activity at 30 uM by ELISA relative to thalidomide. In kind it is functional. The method in brief:
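LPS-stimulated RAW 264.7 cells were treated at 30 μM, and TNF-α in the medium was measured by mouse TNF-α ELISA as % of vehicle control (n = 3). Fold activity relative to thalidomide = (100 − compound TNF-α % control)/(100 − thalidomide TNF-α % control).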
On the technique in general: ELISA stands for enzyme-linked immunosorbent assay.

A short description of data set [2]: Toxicity against mouse RAW264.7 cells assessed as cell viability at 30 uM by Cell titer 96 squeous one solution cell proliferation assay untreated control. In kind it is cell-based. The following applies: read-out: Activity. The method in brief: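 Viability of RAW 264.7 cells given 30 μM compound with LPS was read by CellTiter 96 Aqueous One tetrazolium dye formation, with absorbance at 490 nm. Results are % change in O.D. versus the appropriate control, mean ± S.E.M., n = 3, with Student's t-test (P<0.05 significant).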

In data set [3] the test system is RAW264.7. The experiment in a line: Inhibition of LPS-induced TNFalpha production in mouse RAW264.7 cells assessed as TNFalph activity at 30 uM by ELISA relative to untreated control. In kind it is functional. Also noted: scale not given: the % may be the effect or the level left. The method in brief:
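RAW 264.7 cells were cultured and exposed to compound at 30 μM together with LPS. TNF-α protein in the culture medium was quantified by a mouse TNF-α-specific ELISA and expressed as % of the appropriate control. Values are mean ± S.E.M., n = 3, with Student's t-test (P<0.05 significant).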

As to `O=C1CCC(N2Cc3ccccc3C2=O)C(=O)N1CSC(=S)NC1CCCCC1` (stereo unspecified), the “fold change (FC)” value in the data set on RAW264.7 [1] is recorded as 45. Also, the viability at 30 µM in data set [2] was 103%. In the data set on RAW264.7 [3], the Activity is 55%.

For `O=C1CCC(N2Cc3ccccc3C2=O)C(=O)N1CSC(=S)N1CCCCC1` (stereo unspecified), the “fold change (FC)” value with RAW264.7 [1] came to 4. Further, the viability at 30 µM in data set [2] stood at 112%. Also, the Activity in the data set with RAW264.7 [3] was determined as 96%.

On to `O=C1CCCC(=O)N1CN1C(=O)CCC(N2Cc3ccccc3C2=O)C1=O` (stereo unspecified), for which the “fold change (FC)” value in the data set on RAW264.7 [1] is 21. In addition, in data set [2], the viability at 30 µM is 102%. Further, the Activity with RAW264.7 [3] was determined as 79%.

`O=C1CCC(N2Cc3ccccc3C2=O)C(=O)N1CN1C(=S)CCCC1=S` (stereo unspecified): the “fold change (FC)” value in the data set on RAW264.7 [1] turned out to be 37. The viability at 30 µM in data set [2] worked out at 94%. Moreover, the Activity in the data set with RAW264.7 [3] is 63%.

`O=C1CCC(N2Cc3ccccc3C2=O)C(=O)N1CN1C(=O)c2ccccc2C1=O` (stereo unspecified): the “fold change (FC)” value with RAW264.7 [1] worked out at 12. In data set [2], the viability at 30 µM is 98%. Besides, the Activity in the data set with RAW264.7 [3] is recorded as 88%.

Consider `O=C1CCC(N2Cc3ccccc3C2=O)C(=O)N1CN1C(=S)c2ccccc2C1=S` (stereo unspecified), for which the “fold change (FC)” value in the data set on RAW264.7 [1] was 48. Further, the viability at 30 µM in data set [2] was 82%. Moreover, the Activity in the data set on RAW264.7 [3] stood at 52%.

Consider `O=C1CCC(N2S(=O)(=O)c3ccccc3S2(=O)=O)C(=O)N1` (stereo unspecified), for which the “fold change (FC)” value with RAW264.7 [1] turned out to be 45. Also, the viability at 30 µM in data set [2] was found to be 109%. The Activity in the data set on RAW264.7 [3] amounted to 55%.

Consider `N=C1N/C(=N\C2CCC(=O)NC2=O)c2ccccc21` (stereo unspecified), for which the “fold change (FC)” value with RAW264.7 [1] is recorded as 39. Besides, in data set [2], the viability at 30 µM worked out at 116%. Also, the Activity in the data set with RAW264.7 [3] stood at 61%.

With `N=C1c2ccccc2C(=O)N1C1CCC(=O)NC1=O` (stereo unspecified), the “fold change (FC)” value in the data set with RAW264.7 [1] worked out at 33. The viability at 30 µM in data set [2] worked out at 84%. Also, the Activity in the data set on RAW264.7 [3] is 67%.

For the molecule `O=C1CCC(N2C(=O)c3cccnc3C2=O)C(=O)N1` (stereo unspecified), the “fold change (FC)” value in the data set on RAW264.7 [1] is -4. In addition, in data set [2], the viability at 30 µM came to 95%. Besides, in the data set on RAW264.7 [3], the Activity stood at 104%.

As for `O=C1CCC(N2C(=O)c3ccncc3C2=O)C(=O)N1` (stereo unspecified), the “fold change (FC)” value in the data set with RAW264.7 [1] turned out to be 4. The viability at 30 µM in data set [2] was determined as 96%. Also, in the data set with RAW264.7 [3], the Activity was found to be 96%.

`Nc1cccc2c1CN(C1CCC(=O)NC1=O)C2=O` (stereo unspecified) [LENALIDOMIDE]: the fold change (FC) in the data set with RAW264.7 [1] is -9. For the same molecule, the viability at 30 µM in data set [2] was determined as 106%. The Activity in the data set on RAW264.7 [3] amounted to 109%.
